In ChEMBL document CHEMBL3826940, “Amphipathicity Determines Different Cytotoxic Mechanisms of Lysine- or Arginine-Rich Cationic Hydrophobic Peptides in Cancer Cells” (J Med Chem, 2016):
Calls of active or inactive are those of the source. The rule behind the calls is not given here.

How the values were obtained:
MCF7 [1] = assay: Selectivity index, ratio of IC50 for HUVEC to IC50 for human MCF7 cells
HeLa [2] = assay: Induction of apoptosis in human HeLa cells assessed as caspase-3 activation at 5 uM after 5 mins by caspase-glo assay; assay type: functional, cell-based
Summary of the method: (§1)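 Cells in 96-well plates were exposed to 5 μM peptide for 5, 10, 15 or 30 min, or 1, 2, 3 or 4 h. Caspase-Glo 3/7 reagent was added, the plate shaken 30 s and incubated 2 h at room temperature, and luminescence was read.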

HeLa [3] = assay: Induction of apoptosis in human HeLa cells assessed as caspase-3 cleavage at 5 uM after 5 mins by Western blot method; assay type: functional, cell-based
Summary of the method: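 HeLa cells (8 × 10^5 per 100 mm dish, grown 24 h) were exposed to 5 μM peptide for 5, 10 or 15 min. Lysates (with 1 mM PMSF) were run on 15% SDS-PAGE and blotted to PVDF. Blots were probed overnight at 4 °C with rabbit monoclonal anti-cleaved caspase-3, then HRP goat anti-rabbit, and detected by ECL with actin as loading control.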

HeLa [4] = assay: Induction of shrinkage of human HeLa cells at 5 uM after 30 mins by microscopic method; assay type: functional, cell-based
Summary of the method: (§2)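 HeLa cells were co-incubated with 5 μM peptide for 30 min. Morphology was then examined under the microscope.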

A549 [5] = assay: Selectivity index, ratio of IC50 for human 293T cells to IC50 for human A549 cells; assay type: functional
HeLa [6] = assay: Cytotoxicity against human HeLa cells assessed as cell mortality at 5 uM after 5 mins by MTT assay; assay type: functional, cell-based
[7] = Cytotoxicity against human 293T cells assessed as cell viability after 24 hrs by MTT assay; assay type: cell-based, HEK-293T
Summary of the method: (§3)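 MTT viability assay. Cells were seeded at 1 × 10^4 cells/well in complete medium and grown 24 h. Medium was replaced with fresh medium containing peptide over a concentration series and incubated 24 h. MTT (5 mg/mL) was added for 4 h, formazan was dissolved in DMSO, and A490 was read. IC50 was derived from mean ± SD of three independent experiments.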

HeLa [8] = assay: Selectivity index, ratio of IC50 for human 293T cells to IC50 for human HeLa cells; assay type: functional
MCF7 [9] = assay: Cytotoxicity against human MCF7 cells assessed as cell viability after 24 hrs by MTT assay; assay type: functional, cell-based; summary of the method: as §3
MCF7 [10] = assay: Induction of reactive oxygen species generation in human MCF7 cells at 5 uM after 30 mins by DCFH-DA staining-based fluorescence assay; assay type: functional, cell-based
Summary of the method: (§4)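 Cells in 96-well plates were loaded with DCFH-DA for 20 min at 37 °C, then treated with or without 5 μM peptide for 30 min. After a PBS wash, DCF fluorescence was read at 485/535 nm and expressed as fold change versus untreated cells.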

MCF7 [11] = assay: Selectivity index, ratio of IC50 for HLF to IC50 for human MCF7 cells
HeLa [12] = assay: Induction of reactive oxygen species generation in human HeLa cells at 5 uM after 30 mins by DCFH-DA staining-based fluorescence assay; assay type: functional, cell-based; summary of the method: as §4
HeLa [13] = assay: Cytotoxicity against human HeLa cells assessed as cell viability after 24 hrs by MTT assay; assay type: functional, cell-based; summary of the method: as §3
[14] = Induction of reactive oxygen species generation in HLF at 5 uM after 30 mins by DCFH-DA staining-based fluorescence assay; settings: human, 0.5 h; summary of the method: as §4
HUVEC [15] = assay: Induction of reactive oxygen species generation in HUVEC at 5 uM after 30 mins by DCFH-DA staining-based fluorescence assay; assay type: cell-based; settings: human, 0.5 h; summary of the method: as §4
[16] = Hemolytic activity in mouse RBC after 1 hr; assay type: ADME, cell-based, Erythrocyte; settings: red blood cells
Summary of the method: (§5)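 Heparinized fresh mouse blood: RBCs were washed three times in 0.9% saline and diluted to 4.0 × 10^8 cells/mL. Peptides at various concentrations were incubated with the RBCs 1 h at 37 °C. After centrifugation at 1000 rpm for 10 min, supernatant absorbance was read at 540 nm, with 1% Triton X-100 set as 100% hemolysis.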

HeLa [17] = assay: Cytotoxicity against human HeLa cells assessed as lethality at 5 uM after 30 mins in presence of caspase-3 inhibitor Ac-DEVD-CHO by MTT assay; assay type: functional
Summary of the method: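 HeLa cells were seeded at 1 × 10^4 cells/well and grown 24 h. They were pretreated 30 min with 50 μM Ac-DEVD-CHO, then incubated with or without 5 μM peptide for 30 min. Survival was measured by MTT: 4 h with MTT, DMSO solubilisation, absorbance at 490 nm.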

HeLa [18] = assay: Induction of apoptosis in human HeLa cells assessed as viable cells at 5 uM after 15 mins by annexin V/FITC staining-based flow cytometric method (reference value: 99.8%); assay type: functional; settings: 0.25 h, read-out: Activity
Summary of the method: (§6)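 Cells were grown 24 h in 6-well plates, then exposed to 5 μM peptide for 15 min. They were collected, washed twice with PBS, and stained with annexin V-FITC plus PI for 20 min at room temperature in the dark before flow cytometry.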

HeLa [19] = assay: Induction of appearance of rounded human HeLa cells at 5 uM after 30 mins by microscopic method; assay type: functional, cell-based; summary of the method: as §2
HeLa [20] = assay: Selectivity index, ratio of IC50 for HLF to IC50 for human HeLa cells
HeLa [21] = assay: Cytotoxicity against human HeLa cells assessed as lethality at 5 uM after 30 mins by MTT assay; assay type: functional
Summary of the method: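 HeLa cells were grown in DMEM with 10% FBS and seeded at 1 × 10^4 cells/well, then grown 24 h. Medium was replaced with fresh medium containing 5 μM peptide for 30 min. MTT was added for 4 h and formazan was dissolved in DMSO (10 min, 37 °C). Lethality was read as absorbance at 490 nm.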

[22] = Drug uptake in cytoplasm of human HeLa cells at 5 uM after 2 to 30 mins using iridium dye labeled compound by confocal microscopic method; assay type: ADME, cell-based
Summary of the method: (§7)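 Peptides were labelled at the N-terminal His with [Ir(ppy)2(H2O)2]OTf: 200 μM each, mixed 1:1 in PBS, 2 h at 37 °C in the dark. HeLa cells (1 × 10^5 per dish, grown 24 h) were exposed to 5 μM labelled peptide. Live-cell confocal images were taken at 0, 5 and 15 min (excitation 403 nm, emission 500–560 nm).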

HeLa [23] = assay: Cytotoxicity against human HeLa cells assessed as cell mortality at 5 uM after 30 mins by Hoechst 33342/propidium iodide staining-based assay; assay type: functional
Summary of the method: (§8)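 HeLa cells treated with 5 μM peptide were co-stained with Hoechst 33342 (stains all nuclei) and propidium iodide (stains only membrane-compromised cells). Fluorescence imaging was done at time points up to 30 min.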

HUVEC [24] = assay: Cytotoxicity against HUVEC assessed as cell viability after 24 hrs by MTT assay; assay type: cell-based, Homo sapiens; summary of the method: as §3
A549 [25] = assay: Cytotoxicity against human A549 cells assessed as cell viability after 24 hrs by MTT assay; assay type: functional, cell-based; summary of the method: as §3
A549 [26] = assay: Selectivity index, ratio of IC50 for HUVEC to IC50 for human A549 cells
A549 [27] = assay: Selectivity index, ratio of IC50 for HLF to IC50 for human A549 cells
[28] = Cytotoxicity against HLF assessed as cell viability after 24 hrs by MTT assay; set-up: species or system Homo sapiens; summary of the method: as §3
HeLa [29] = assay: Induction of apoptosis in human HeLa cells assessed as late apoptotic cells at 5 uM after 15 mins by annexin V/FITC staining-based flow cytometric method relative to control; assay type: functional; summary of the method: as §6
HeLa [30] = assay: Induction of apoptosis in human HeLa cells assessed as early apoptotic cells at 5 uM after 15 mins by annexin V/FITC staining-based flow cytometric method (reference value: 0.1%); assay type: functional; summary of the method: as §6
HeLa [31] = assay: Cytotoxicity against human HeLa cells assessed as cell mortality at 5 uM after 6 hrs by MTT assay; assay type: functional, cell-based
MCF7 [32] = assay: Selectivity index, ratio of IC50 for human 293T cells to IC50 for human MCF7 cells; assay type: functional
HeLa [33] = assay: Induction of apoptosis in human HeLa cells assessed as necrotic cells at 5 uM after 15 mins by annexin V/FITC staining-based flow cytometric method relative to control; assay type: functional; summary of the method: as §6
HeLa [34] = assay: Induction of morphological changes in human HeLa cells at 5 uM after 30 mins by microscopic method; assay type: functional, cell-based; summary of the method: as §2
HeLa [35] = assay: Selectivity index, ratio of IC50 for HUVEC to IC50 for human HeLa cells
HeLa [36] = assay: Cytotoxicity against human HeLa cells assessed as cell mortality at 5 uM after 5 mins by Hoechst 33342/propidium iodide staining-based assay; assay type: functional; summary of the method: as §8
A549 [37] = assay: Induction of reactive oxygen species generation in human A549 cells at 5 uM after 30 mins by DCFH-DA staining-based fluorescence assay; assay type: functional, cell-based; summary of the method: as §4
[38] = Induction of reactive oxygen species generation in human 293T cells at 5 uM after 30 mins by DCFH-DA staining-based fluorescence assay; assay type: cell-based; settings: hek-293t, 0.5 h; summary of the method: as §4
HeLa [39] = assay: Induction of apoptosis in human HeLa cells assessed as caspase-3 activation at 5 uM after 1 to 4 hrs by caspase-glo assay; assay type: functional, cell-based; summary of the method: as §1
HeLa [40] = assay: Cytotoxicity against human HeLa cells assessed as lethality at 5 uM at 0 degC after 30 mins by MTT assay; assay type: functional, cell-based
Summary of the method: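 HeLa cells were incubated with peptide over a range of concentrations at 0 or 37 °C for 30 min. Lethality was then measured by MTT, with A490 read after DMSO solubilization.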

HeLa [41] = assay: Drug uptake in human HeLa cells at 5 uM after 15 mins using iridium dye labeled compound by confocal microscopic method; assay type: ADME, cell-based; settings: 0.25 h; summary of the method: as §7
[42] = Hemolytic activity in mouse RBC at 0.39 to 50 uM after 1 hr; assay type: ADME, cell-based; settings: erythrocyte; summary of the method: as §5

Molecule: CC(C)C[C@H](NC(=O)[C@H](CCCNC(=N)N)NC(=O)[C@H](CC(C)C)NC(=O)[C@H](CC(C)C)NC(=O)[C@H](CCCNC(=N)N)NC(=O)[C@H](CCCNC(=N)N)NC(=O)[C@H](CC(C)C)NC(=O)[C@H](CCCNC(=N)N)NC(=O)[C@H](CC(C)C)NC(=O)[C@H](CC(C)C)NC(=O)[C@H](CCCNC(=N)N)NC(=O)[C@H](CC(C)C)NC(=O)[C@H](CC(C)C)NC(=O)[C@H](CCCNC(=N)N)NC(=O)CNC(=O)CNC(=O)[C@@H](N)Cc1cnc[nH]1)C(N)=O
- Ratio IC50 (MCF7 [1]): 4
- Activity (HeLa [2]): Active
- Activity (HeLa [3]): Active
- Activity (HeLa [4]): Active
- Ratio IC50 (A549 [5]): 4
- Activity (HeLa [6]): inactive
- IC50 ([7]; Homo sapiens, HEK-293T): 41.6 µM
- Ratio IC50 (HeLa [8]): 4
- IC50 (MCF7 [9]; MCF7, 24 h): 4.5 µM
- Activity (MCF7 [10]): Active
- Ratio IC50 (MCF7 [11]): 4
- Activity (HeLa [12]): Active
- IC50 (HeLa [13]): 4.2 µM
- Activity [14]: Non-toxic
- Activity (HUVEC [15]): Non-toxic
- HC50 at 1 h [16]: > 200 µM
- Activity (HeLa [17]): 20%
- viability at 5 µM (HeLa [18]): 46.3%
- Activity (HeLa [19]): Active
- Ratio IC50 (HeLa [20]): 4
- Activity (HeLa [21]): 56%
- Drug uptake [22]: Active
- Activity (HeLa [23]): Active
- IC50 (HUVEC [24]; Homo sapiens, HUVEC): 19 µM
- IC50 (A549 [25]; A549, 24 h): 4.8 µM
- Ratio IC50 (A549 [26]): 4
- Ratio IC50 (A549 [27]): 4
- IC50 ([28]; Homo sapiens, HLF): 21.4 µM
- Activity (HeLa [29]): 7.7%
- Activity (HeLa [30]): 45.9%
- Activity (HeLa [31]): Active
- Ratio IC50 (MCF7 [32]): 4
- Activity (HeLa [33]): 0.1%
- Activity (HeLa [34]): inactive
- Ratio IC50 (HeLa [35]): 4
- Activity (HeLa [36]): inactive
- Activity (A549 [37]): Active
- Activity [38]: Non-toxic
- Activity (HeLa [39]): inactive
- Activity (HeLa [40]): inactive

Molecule: CC(C)C[C@@H](NC(=O)[C@@H](CCCNC(=N)N)NC(=O)[C@@H](CC(C)C)NC(=O)[C@@H](CC(C)C)NC(=O)[C@@H](CCCNC(=N)N)NC(=O)[C@@H](CCCNC(=N)N)NC(=O)[C@@H](CC(C)C)NC(=O)[C@@H](CCCNC(=N)N)NC(=O)[C@@H](CC(C)C)NC(=O)[C@@H](CC(C)C)NC(=O)[C@@H](CCCNC(=N)N)NC(=O)[C@@H](CC(C)C)NC(=O)[C@@H](CC(C)C)NC(=O)[C@@H](CCCNC(=N)N)NC(=O)CNC(=O)CNC(=O)[C@H](N)Cc1cnc[nH]1)C(N)=O
- IC50 (HeLa [13]): 4.1 µM
- Drug uptake (HeLa [41]): Active

Molecule: H-HGGKLLKLLKLKKLLKL-NH2
- Activity ([7]; human, hek-293t): Non-toxic
- Activity (MCF7 [9]): inactive
- IC50 (HeLa [13]): 34.5 µM
- Activity [42]: Non-toxic
- Activity (HUVEC [24]; human, huvec): Non-toxic
- Activity (A549 [25]): inactive
- Activity ([28]; human, hlf): Non-toxic
